TRPC4 block: inhibitors of mouse TRPC4 channel, primary screen, Fluo4 calcium, HEK293 TRPC4beta/mu-opioid cells. Short transient receptor potential channel 4 (Mus musculus), Q9QUQ5. DAMGO-evoked Fluo4 calcium flux; stronger effect = lower value. B-score at 10 µM. 300,000 tested, 0.39% active. AID 2247, 2010;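 active means B-score over 3 SD under the library average, no early fluorescence shift, positive overall ratio signal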
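System: stable TRPC4beta/mu-opioid receptor HEK293 cells; Dosing: single-point compound dosing; Measured by: Fluo4 Ca2+ flux fluorescence; Read-out basis: per-well B score of integrated baseline-normalized Fluo4 ratio.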
TRPC6 act: mouse TRPC6 channel activators, primary screen, cell-based, HEK293, membrane potential dye; HEK293-TRPC6 membrane potential dye fluorescence; stronger effect = higher value; 310,000 tested, 0.13% active; AID 2550, 2010; B-score at 10 µM;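 active means B-score of the integrated fluorescence ratio above library mean plus 3 SD, and starting fluorescence ratio within library mean plus 5 SD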;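 further: higher score means more depolarization so channel activation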
TRPC4 PAM: positive allosteric modulators of TRPC4, primary screen, cell-based, mouse TRPC4beta, HEK293 mu-opioid, Fluo-4 calcium | Short transient receptor potential channel 4 (Mus musculus), Q9QUQ5 | DAMGO EC20, Fluo-4 Ca2+ flux; stronger effect = higher value | B-score at 10 µM | 310,000 tested, 0.42% active;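 active means B-score of calcium response area above 5 SD of library B-scores, with initial fluorescence ratio within 5 SD of library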
TRPC6 inh: mouse TRPC6 channel inhibitors, primary screen, cell-based, HEK293, membrane potential dye; ACh-evoked depolarization; stronger effect = lower value; B-score at 10 µM; 310,000 tested, 1.1% active;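 active means B-score under library mean minus 3 SD, initial fluorescence not abnormally high, positive integrated signal ratio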;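 further: B-score derived from integrated fluorescence ratio over the kinetic read; more negative B-score means stronger inhibition of depolarization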
TRPC4 act: activators of mouse TRPC4 channel, primary screen, Fluo4 calcium, HEK293 TRPC4beta/mu-opioid cells. Short transient receptor potential channel 4 (Mus musculus), Q9QUQ5. Fluo4 calcium fluorescence; stronger effect = higher value. 310,000 tested, 0.49% active. B-score at 10 µM;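 active means B-score above 5 SD of library B-scores, and initial fluorescence ratio not above library mean plus 5 SD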;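 further: positive B-score marks a calcium rise read as TRPC4 activation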
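Incubation: 45 min room-temperature Fluo4 loading, 110 s read / System: HEK293 cells stably co-expressing mouse TRPC4beta and mu-opioid receptor / Signal: Fluo4 fluorescence, kinetic / Control set: buffer (low) and maximal DAMGO (high) / Measure: integrated baseline-normalised fluorescence ratio, converted to per-well B score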
TRPC4 spec 2: second selectivity test of TRPC6 inhibitors: effect on mouse TRPC4 | shares compounds with TRPC6 inh | HEK293 TRPC4/MOR, membrane potential dye fluorescence; channel activated by saturating DAMGO dose | inhibition, % at 10 µM | 920 tested, 42% active;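 active means compounds whose fluorescence signal differed from control wells by over 3 SD, either direction, in both duplicate plates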
TRPC4 spec: mouse TRPC4 modulation by TRPC6 hits, confirmation, selectivity assay for TRPC6 inhibitor project, cell-based, HEK293 TRPC4/mu-opioid, membrane potential dye; shares compounds with TRPC6 inh; activity change, negative = inhibition, % at 10 µM; membrane potential fluorescence; 920 tested, 61% active;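 active means rise or fall in signal beyond 3 SD of buffer-only wells in both replicate plates, either sign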;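 further: integrated kinetic ratio of fluorescence range over baseline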
HEK293 MPD ctr 2-1: nonspecific membrane potential effects, parental HEK293, confirmation, counter-screen for TRPC6 inhibitor project, cell-based, second counter screen; shares compounds with TRPC6 inh; parental HEK293 membrane potential dye fluorescence; maximal acetylcholine challenge after compound addition; signal change vs control, % at 10 µM; 920 tested, 31% active;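 active means membrane potential signal moving either way by over 3 SD of the maximum-effect control, in both duplicate plates, meaning non-specific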
HEK293 MPD ctr-1: membrane potential modulation in parental HEK293, confirmation, counter-screen for TRPC6 inhibitor project, cell-based; shares compounds with TRPC6 inh; parental HEK293 membrane potential dye fluorescence; membrane potential signal change, % at 10 µM; 920 tested, 60% active; AID 2780, 2010;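 active means membrane potential signal shifting up or down by more than 3 SD of buffer-only wells, on both duplicate plates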
HEK293 MPD ctr-2: parental HEK293 membrane potential modulation, confirmation, counter-screen for TRPC6 modulator project, cell-based. membrane potential dye fluorescence. 2,400 tested, 51% active. AID 488924, 2010. shares compounds with TRPC6 inh. membrane potential signal change, % at 10 µM;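 active means membrane potential signal moves up or down beyond 5 SD from buffer-only wells, on both duplicate plates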
HEK293 MPD ctr 2-2: second check of TRPC6 modulator effects in parental HEK293 cells. shares compounds with TRPC6 inh. membrane potential dye fluorescence; after compound, maximal acetylcholine stimulation. inhibition, % at 10 µM. 2,400 tested, 14% active;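 active means membrane potential signal drops by more than 5 SD from the mean control signal, in both duplicate plates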
TRPC4 ctr mod: TRPC4 modulation by TRPC6 hit compounds, confirmation, selectivity assay for TRPC6 modulator project, cell-based, HEK293 TRPC4/mu-opioid, membrane potential dye, mouse. shares compounds with TRPC6 inh. membrane potential fluorescence. percent change from control (negative = decrease, positive = increase), % at 10 µM. 2,400 tested, 69% active. AID 488927, 2010;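 active means membrane potential signal moved up or down beyond 5 SD of buffer control wells, in both duplicate plates, actives on both sides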
TRPC4/MOR inh 2: second selectivity test of TRPC6 modulators against mouse TRPC4. inhibition, % at 10 µM. shares compounds with TRPC6 inh. HEK293 TRPC4/mu-opioid, membrane potential dye fluorescence; stimulated with maximal-effect DAMGO. 2,400 tested, 55% active;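 active means drop in membrane potential signal beyond 5 SD of the control wells in both duplicate plates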;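 further: TRPC4 counter screen for TRPC6 hits run under conditions tuned for TRPC6 not TRPC4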
TRPC6 inh conf: mouse TRPC6 channel inhibitors, confirmation, HEK293 cells, membrane potential dye, duplicate | shares compounds with TRPC6 inh | ACh-evoked depolarization | inhibition, % at 10 µM | 3,300 tested, 43% active | AID 488960, 2010;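 active means fluorescence ratio falls more than 5 SD below the full-stimulation control mean, in both duplicate runs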;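 further: integrated fluorescence ratio of peak minus minimum over baseline after agonist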
TRPC6 act conf: mouse TRPC6 channel activators, confirmation, HEK293 cells, membrane potential dye, duplicate; shares compounds with TRPC6 inh; HEK293-TRPC6 membrane potential dye fluorescence, FDSS; activation, % at 10 µM; 2,800 tested, 11% active;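 active means ratio signal rise beyond 5 SD above unstimulated control wells' mean, seen in both duplicate runs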
Large screens that a line does not name were inactive (follow-up assays come after a bar, where shown). In the library only some 2.3% were active in any assay of this set; here they are far more common.

Cc1ccc(OCC(=O)Nc2ccon2)c([N+](=O)[O-])c1	none
CC(C)c1ccc(CN2C(=O)NC3(CCCCCC3)C2=O)cc1	none
O=C(O)CC1(CC(=O)NCc2cc(F)cc3c2OCOC3)CCCCC1	none
CCOC(=O)C1=C(O)c2ccccc2C(=O)/C1=C\c1ccc(CC)cc1	TRPC6 act 15 | HEK293 MPD ctr-2 552% | HEK293 MPD ctr 2-2 inactive | TRPC4 ctr mod 130% | TRPC4/MOR inh 2 inactive | TRPC6 inh conf inactive | TRPC6 act conf 182%
COc1cccc(NC(=O)c2cc(-c3ccc(OC)cc3OC)nc3ccccc23)c1	TRPC6 inh -5.12 | HEK293 MPD ctr-2 active | HEK293 MPD ctr 2-2 73.0% | TRPC4 ctr mod -94.0% | TRPC4/MOR inh 2 66.5% | TRPC6 inh conf 53.5% | TRPC6 act conf inactive
Cc1ccn2c(Nc3ccccc3C)c(-c3cccnc3)nc2c1	TRPC6 inh -5.7 | HEK293 MPD ctr-2 -166% | HEK293 MPD ctr 2-2 inactive | TRPC4 ctr mod -32% | TRPC4/MOR inh 2 77% | TRPC6 inh conf 46% | TRPC6 act conf inactive
CCOC(=O)N1CCN(S(=O)(=O)c2ccc(OCC)c(C)c2)CC1	TRPC6 act 12, TRPC6 inh -9.9 | HEK293 MPD ctr-2 inactive | HEK293 MPD ctr 2-2 inactive | TRPC4 ctr mod 18% | TRPC4/MOR inh 2 inactive | TRPC6 inh conf 74% | TRPC6 act conf 128%
CCN(CC)CCNc1cc(C)nc2c1C(=O)C(=O)C=C2N1CCCCC1	TRPC6 inh -7.46 | HEK293 MPD ctr-2 -273.5% | HEK293 MPD ctr 2-2 inactive | TRPC4 ctr mod -46.5% | TRPC4/MOR inh 2 39.0% | TRPC6 inh conf inactive | TRPC6 act conf inactive

Source: PubChem (Johns Hopkins Ion Channel Center)
